From PubChem
Rows were chosen to be rich in hits. Some 4.4% of all compounds tested hit in one or more screens of this group.
SENP1 inh = blocks the human SENP1 SUMO protease catalytic domain; inhibition, % at 10 µM; recombinant SENP1 catalytic domain, CyPet-SUMO1-YPet FRET cleavage; 360,000 tested, 0.21% active; Q9P0U3;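 active = inhibition at least 30% at 10 µM, raw YFP signal under a set limit, fluorescence ratio 0.5 to 1.5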;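 also: 0% = enzyme with DMSO and 100% = no enzyme wells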
Target sequence (Q9P0U3 419-644 limits assumed): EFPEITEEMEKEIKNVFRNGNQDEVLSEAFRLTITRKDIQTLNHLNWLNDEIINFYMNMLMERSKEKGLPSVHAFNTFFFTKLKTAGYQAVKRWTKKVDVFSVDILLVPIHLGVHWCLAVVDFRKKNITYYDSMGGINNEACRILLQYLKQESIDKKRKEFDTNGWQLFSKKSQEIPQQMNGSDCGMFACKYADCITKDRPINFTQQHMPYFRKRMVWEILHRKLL
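Test system: recombinant human SENP1 catalytic domain, His6-tagged / Medium: pH 8 Tris buffer with EDTA, NaCl, BME, BSA, NP40, catalase / Also added: SUMO1 FRET substrate flanked by Cypet and Ypet, 25 nM / Times: 50 min reaction at room temperature / Signal: FRET, CFP and YFP emission / Control set: no-enzyme low control and enzyme-plus-DMSO high control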
MPTP inh = blocks calcium-induced mitochondrial swelling. isolated mouse mitochondria, Ca2+ swelling absorbance, 30 min. AID 602449. 360,000 tested, 1.4% active. inhibition, % at 10 µM;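 active = inhibition of 50% or more, scaled per plate between neutral and stimulator controls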;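 also: 0% = DMSO wells given calcium and 100% = 1 mM EGTA wells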
NR3A LBD binder = modulators (binders) of human NR3A ligand-binding domain; NR3A LBD differential scanning fluorimetry, Tm shift; 0% = protein alone, 100% = glycine-bound protein; Tm shift relative to glycine control, % at 25 µM; 340,000 tested, 2.5% active; AID 1259313;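 active = melting temperature shift of at least 10% of the positive control shift, at one fixed dose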
EBI2 block = antagonists of human EBI2 receptor; 360,000 tested, 0.81% active; P32249; inhibition, % at 5 µM; AID 651636; EBI2 beta-arrestin recruitment, luminescence, 7a,25-OHC stimulated; in the data active = inhibition above about 38%;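 also: enzyme fragment complementation signal reports receptor beta-arrestin coupling in cells; 0% = agonist plus DMSO wells and 100% = wells without agonist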
Target sequence (P32249 whole entry, looked up, the tested form may be a part): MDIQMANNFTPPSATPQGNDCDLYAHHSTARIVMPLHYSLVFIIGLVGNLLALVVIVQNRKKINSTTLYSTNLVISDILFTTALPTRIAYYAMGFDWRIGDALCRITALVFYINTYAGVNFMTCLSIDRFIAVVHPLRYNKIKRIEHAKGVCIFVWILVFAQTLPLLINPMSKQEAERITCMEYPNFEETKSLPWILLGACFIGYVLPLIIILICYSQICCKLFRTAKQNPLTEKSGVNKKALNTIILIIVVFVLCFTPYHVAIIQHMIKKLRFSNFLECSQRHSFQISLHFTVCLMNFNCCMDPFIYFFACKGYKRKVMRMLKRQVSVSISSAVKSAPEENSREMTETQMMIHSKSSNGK
* marks the source's active call; other numbers are inactive results; · = no result given.

SMILES | SENP1 inh | MPTP inh | NR3A LBD binder | EBI2 block
COc1ccc(Nc2nnc(Cc3ccncc3)c3ccccc23)c(OC)c1 | 1 | 0 | 3 | 2
CCCCOc1ccc(C(=O)N2CCN(CC(=O)Nc3ccc(C)cc3)CC2)cc1OC | 0 | 1 | 1 | -9
C/C(=N\NC(=O)C(=O)Nc1ccc(C)cc1)c1ccncc1 | 3 | 1 | 10 | 6
Cc1nn(CCCC(=O)Nc2cc(Oc3ccccc3)cc([N+](=O)[O-])c2)c(C)c1[N+](=O)[O-] | 1 | 37 | 9 | 21
Cc1ccsc1/C=N/n1c(-c2cc(-c3ccccc3)n[nH]2)n[nH]c1=S | 1 | 10 | 1 | 42
O=C(Nc1cccc(C(=O)N2CCOCC2)c1)c1cccnc1 | 0 | 1 | 11* | -15
CCO/C=N/Nc1nc(C(F)(F)F)nc2c1cnn2Cc1ccccc1 | 2 | 3 | 13* | 10
COc1ccc(-c2nc(-c3ccc(O)cc3O)cs2)cc1OC | 2 | 1 | 26* | -1
O=C1CCCCC1C1(O)C(=O)Nc2ccccc21 (stereo not drawn) | 1 | 0 | · | -4
O=C(Nc1ccccc1C(=O)OCC(=O)c1c[nH]c2ccccc12)c1ccco1 | -1 | -18 | 26* | 20
CCCc1c(-c2ccccc2Br)ncn1Cc1ccccc1OC | -3 | 2 | · | 9
C/C(=N\Nc1ncc(Cl)cc1Cl)c1ccccn1 | 5 | 0 | 0 | 56*
CCOC(=O)C1(CCCc2ccccc2)CCN(Cc2ccn[nH]2)CC1 | -3 | 5 | -5 | -23
COCCNC(=O)CSCc1cc(C)cc(C)c1 | 0 | -1 | 0 | -4
COc1ccc(C(=O)Nc2ccc(S(=O)(=O)N3CCCC3)cc2)cc1[N+](=O)[O-] | -1 | 0 | 41* | 12
CC(=O)NC(NC(=S)Nc1ccc(S(N)(=O)=O)cc1)C(Cl)(Cl)Cl (stereo not drawn) | 3 | 2 | -1 | -3
NC(=O)c1ccc(NC(=O)c2cnc3ccccc3n2)cc1 | -5 | 1 | 16* | -16
CCCCn1c(N)c(N(CC)C(=O)c2cc(S(=O)(=O)N3CCCCCC3)ccc2OC)c(=O)[nH]c1=O | 0 | 1 | -2 | -4
Cn1ncc([N+](=O)[O-])c1C(=O)N1CCCCCC1 | 0 | 0 | -3 | -8
CC1Nc2ncnc(N3CCN(c4ccccn4)CC3)c2N(Cc2ccccc2)C1=O (stereo not drawn) | -2 | 0 | -2 | 45*
O=C(CNCc1ccccc1)Nc1ccc(Cl)cc1 | 0 | 3 | 0 | 0
Cc1ccc(NC(=O)CNC(=O)c2cccs2)cc1S(=O)(=O)Nc1ccc(Cl)cc1 | 0 | 5 | 12* | 11
Cc1nc(-c2ccccc2)sc1C(N)=O | 3 | 1 | 19* | -2
Cc1ccc(F)c(CNC(=O)C2CCC(=O)N(CCN3CCOCC3)C2)c1F (stereo not drawn) | 0 | 0 | -4 | -7
Cc1ccc(/C=C/C(=O)c2ccc(O)cc2)cc1 | 1 | 12 | 2 | 34
SMILES | SENP1 inh | MPTP inh | NR3A LBD binder | EBI2 block
O=C(Cn1c(=O)c2cccn2c2ccccc21)Nc1cc(F)ccc1F | -12 | -1 | -3 | 2
CSCCC(NS(=O)(=O)c1ccc(Cl)cc1)C(=O)OCC(=O)c1c(C)[nH]c2ccccc12 (stereo not drawn) | 2 | 6 | 17* | 5
CC(C)CNC(=O)[C@H](Cc1ccccc1)NC(=O)c1cccs1 | -3 | 3 | -2 | 1
CSc1nc2ccc(NC(=O)c3cc4ccccc4o3)cc2s1 | -3 | 10 | 19* | 13
CCOc1ccc(NC(=O)[C@@H]2CCCN2C(=O)c2cccs2)cc1S(=O)(=O)N1CCOCC1 | -6 | 0 | 2 | -11
CC(C)Oc1ccccc1OC1(C)CCN(Cc2ccc(OC(F)(F)F)cc2)C1 (stereo not drawn) | 1 | 1 | · | -1
Cc1cc(Br)c(NC(=O)c2c(-c3c(Cl)cccc3Cl)noc2C)c(Br)c1 | 2 | 1 | 12* | 9
OCCN1CCN(c2ncnc3c2ncn3[C@H]2CN(Cc3ccc4c(c3)OCO4)C[C@@H](CO)O2)CC1 | 1 | 1 | · | -8
Cc1ccc(C)c(N2CCN(C(=O)CCc3nc(-c4cccc(Cl)c4)no3)CC2)c1 | 0 | 1 | 17* | 2
O=C(CCSc1ccccc1)NCC1CCCO1 (stereo not drawn) | 0 | -2 | 17* | -2
C=CCSc1nc(C)cc2c1C(=O)OC2 | 1 | 0 | 0 | -4
CCCCNC(=S)Nc1ccc(F)cc1 | 2 | 5 | 1 | -6
O=C(Nc1ccc(OCC(F)(F)C(F)F)c(C(F)(F)F)c1)c1ccccc1 | 1 | 4 | 27* | -8
COc1ccc(NC(=O)c2[nH]c(C)c(C(C)=O)c2C)cc1S(=O)(=O)Nc1ccc(Br)cc1 | -1 | 10 | 11* | 5
COc1cccc(/C=C2\SC(=O)N(CCC(=O)N3CCC(C(=O)O)CC3)C2=O)c1 | 0 | 0 | 1 | -5
COc1cc(OC)c(C2Oc3nc(SC)nnc3-c3ccccc3N2C(C)=O)cc1OC (stereo not drawn) | 1 | -2 | -2 | 8
CC1CN(c2ccccn2)C(C)CN1C(=S)Nc1ccccc1 (stereo not drawn) | 9 | -1 | 0 | 5
COc1ccc(NC(=O)CN(C)C(=O)CCCSc2nc3ccccc3[nH]2)cc1 | 2 | 0 | 0 | 4
O=C(NCCc1c[nH]c2ccccc12)c1ccc([N+](=O)[O-])cc1 | 3 | 0 | 25* | 15
COc1ccc(Cc2nnc(NC(=O)c3cccc(F)c3)s2)cc1OC | 2 | 1 | 0 | 1
O=C(O)COc1ccccc1/C=N/Nc1ccc(S(=O)(=O)Nc2ccc(Cl)cc2)cc1[N+](=O)[O-] | 2 | 1 | 10* | 13
O=C(CCNC(=O)c1ccccc1)OCC(=O)c1ccccc1 | 0 | -2 | 1 | -15
Cc1ccc2oc(-c3cccc(NC(=O)/C=C/c4cccc([N+](=O)[O-])c4)c3C)nc2c1 | -19 | 10 | 17* | 0
CCOc1cc(NC(=O)C2CCCCC2)c(OCC)cc1NC(=O)c1ccccn1 | -3 | 2 | -1 | 4
COc1cc(OC)c(C(=O)O/N=C(\N)c2ccc(C)cc2)cc1OC | 1 | 0 | 1 | 6
SMILES | SENP1 inh | MPTP inh | NR3A LBD binder | EBI2 block
Cc1ccc(NC(=O)CNc2cccc(S(=O)(=O)N3CCCCC3)c2)cc1F | 2 | 5 | -1 | -3
CCN(C(=O)COC(=O)CCS(=O)(=O)c1ccccc1)c1c(N)n(Cc2ccccc2)c(=O)[nH]c1=O | -1 | -3 | 17* | 3
CN(C)S(=O)(=O)c1cccc(NC(=O)CSc2nc3ccccc3[nH]2)c1 | 2 | 1 | -2 | -4
CC(=O)Nc1sc(N/N=C\c2ccc(O)cc2)nc1-c1cccs1 | -3 | 3 | 0 | 3
O=C(Nc1cc(S(=O)(=O)N2CCCCC2)ccc1N1CCCCC1)c1ccncc1 | 2 | 1 | -2 | 11
CCc1cccc(NC(=O)Cc2ccc([N+](=O)[O-])cc2)c1 | 3 | 14 | -1 | -7
COc1cc2c(cc1OC)C(c1ccc(-c3ccccc3Cl)o1)=NCC2 | -16 | 2 | -7 | 49*
